Results from ChEMBL document CHEMBL1141857, “Lichen metabolites. 1. Inhibitory action against leukotriene B4 biosynthesis by a non-redox mechanism” (J Nat Prod, 1999).

Key:
[1] = Inhibition of AAPH-induced lipid peroxidation in bovine brain phospholipid liposome; assay type: functional, tissue-based, Bos taurus
Method in brief: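 Bovine brain phospholipid liposomes (1 mg/mL final) in 30 mM KH2PO4-KOH buffer, pH 7.4, with 10 mM AAPH and test compound at variable concentrations (acetone vehicle). Incubated 1 h at 37 °C with shaking. BHT, HCl and TBA then added; TBA-reactive material extracted into butanol and read at 532 nm against an MDA standard.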

[2] = system: PMNL; test: Inhibition of LTB4 biosynthesis in A-23187-stimulated bovine PMNL cells; assay type: functional, cell-based; conditions: Bos taurus
Method in brief: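 Bovine PMNL (10^7 cells/mL) preincubated with compound 15 min at 37 °C, then stimulated with Ca-ionophore. LTB4 and 5-HETE released after 10 min quantified by reversed-phase HPLC. Inhibition = (1 − test/control) × 100, test n = 3, control n = 6–8. IC50 interpolated from log concentration–response plot using ≥4 concentrations spanning 50%.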

[3] = system: Radical scavenging activity; test: Antioxidant activity assessed as DPPH radical scavenging activity at equimolar amount of compound; assay type: functional
Method in brief: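 Test compound and DPPH mixed at equal concentrations (each […] as printed) in acetone–PBS 1:1 v/v. DPPH reduction followed spectrophotometrically at 516 nm. Reciprocal DPPH concentration plotted against time; second-order rate constant taken from slope, mean of n = 3–6.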

[4] = Prooxidant activity assessed as hydroxyl radical formation at 75 uM measured as malondialdehyde per mmol of deoxyribose by deoxyribose assay; assay type: functional
Method in brief: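 Final mixture: 2 mM 2-deoxy-D-ribose, 0.1 mM FeCl3, 30 mM KH2PO4-KOH pH 7.4, 75 μM compound, acetonitrile vehicle controls; 2 h at 37 °C with shaking. TCA and TBA added, heated 100 °C 15 min, butanol-extracted, A532 read. Calibrated against MDA from tetraethoxypropane; reported as μmol MDA/mmol deoxyribose, n = 3.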

IC50 [1]	IC50 [2]	Structure (SMILES)	Activity [3]	Activity [4]
> 200 µM	42 µM	CC(=O)C1=C(O)C=C2Oc3c(C(C)=O)c(O)c(C)c(O)c3[C@@]2(C)C1=O [(+)-USNIC ACID]	< 1 M⁻¹ s⁻¹	1.47 µmol
> 200 µM	6 µM	COC(=O)c1c(C)cc(OC(=O)c2c(C)cc(O)c(C=O)c2O)c(C)c1O [ATRANORIN]	11.5 M⁻¹ s⁻¹	0 µmol
> 200 µM	> 60 µM	COC(=O)c1c(C)cc(O)c(C)c1O [ATRARIC ACID]	5.95 M⁻¹ s⁻¹	1.43 µmol
> 200 µM	8 µM	COc1cc(C)c(C(=O)Oc2cc(C)c(C(=O)O)c(O)c2C)c(OC)c1C [DIFFRACTAIC ACID]	< 1 M⁻¹ s⁻¹	0.12 µmol
> 200 µM	40 µM	CCOC(=O)c1c(C)cc(O)c(C=O)c1O [ETHYL HEMATOMMATE]	12.2 M⁻¹ s⁻¹	0.3 µmol

The next lines start with the compound.

Structure (SMILES)	IC50 [1]	IC50 [2]	Activity [3]	Activity [4]
O=C1c2c(O)cccc2Cc2cccc(O)c21 [ANTHRALIN]	79 µM		24.2 M⁻¹ s⁻¹	
Cc1cc(OC(=O)c2c(C)cc(OC(=O)c3c(C)cc(O)cc3O)cc2O)cc(O)c1C(=O)O [GYROPHORIC ACID]	> 200 µM	> 60 µM	3.63 M⁻¹ s⁻¹	0.12 µmol
CC(Cc1ccc(O)c(O)c1)C(C)Cc1ccc(O)c(O)c1 (centres undefined) [NORDIHYDROGUAIARETIC ACID]	2 µM	0.4 µM	> 100 M⁻¹ s⁻¹	0.23 µmol
C=C1C(=O)O[C@@H](CCCCCCCCCCCCC)[C@@H]1C(=O)O [PROTOLICHESTERINIC ACID]	> 200 µM	9 µM	< 1 M⁻¹ s⁻¹	0.08 µmol
